Measurements from ChEMBL document CHEMBL1123504, “2,3-Dialkyl(dimethylamino)indoles: interaction with 5HT1, 5HT2, and rat stomach fundal serotonin receptors” (J Med Chem, 1986).

What was measured:
[1] = molecular target: T1, Serotonin 1 (5-HT1) receptor (Rattus norvegicus, UniProt P28564+P30940+P19327+P28565); assay: Binding affinity towards 5-hydroxytryptamine 1 receptor in brain cortical membranes of rat; format: cell membranes
Outline: (§1)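 Rat 5HT1 site: cortical membranes from 150-200-g male Wistar rats, preincubated in buffer to remove endogenous 5HT; […] per sample in 1 mL Tris buffer. [3H]-5HT at 2.3-2.6 nM; nonspecific binding with 10^-5 M 5HT. IC50 = 50% inhibition of specific binding, from 10 concentrations spanning 10^-9 to 10^-4 M.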

[2] = molecular target: Serotonin 2 (5-HT2) receptor (Rattus norvegicus, UniProt P30994+P08909+P14842); assay: Binding affinity towards 5-hydroxytryptamine 2 receptor in rat brain cortical membranes; format: cell membranes
Outline: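 5HT2 site, [3H]spiperone binding to cortical membranes of 150-200-g male Wistar rats, preincubated to deplete endogenous 5HT; […] per 1 mL Tris buffer. Nonspecific binding defined with 10^-6 M lysergic acid diethylamide. IC50 taken as 50% inhibition of specific binding, 10 concentrations from 10^-9 to 10^-4 M.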

Rattus norvegicus [3] = species: Rattus norvegicus; assay: Tested for noncumulative contractile concentration -response curves for serotonin in the rat fundus.; format: functional
Outline: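 Isolated rat stomach fundus strips, four per fundus, in 10 mL modified Krebs. Noncumulative serotonin curves, about 2 min contact per concentration, washout every 15-20 min, maximal contraction read. Antagonist or buffer for 1 h, then curve repeated; one antagonist concentration per tissue. KB = [B]/(dose ratio - 1) from ED50 shift, reported as -log KB.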

Rattus norvegicus [4] = species: Rattus norvegicus; assay: Tested for cumulative contractile concentration -response curves for serotonin in the rat jugular vein
[5] = molecular target: T1, Serotonin 1 (5-HT1) receptor; assay: Tested for its binding affinity towards 5-hydroxytryptamine 1 receptor in rat; outline: as §1
Rattus norvegicus [6] = species: Rattus norvegicus; assay: Tested for cumulative contractile concentration -response curves for serotonin in the rat jugular vein.

| Structure (SMILES) | IC50 [1] | IC50 [2] | IC50 [5] | -Log KB (Rattus norvegicus [3]) | -Log KB (Rattus norvegicus [4]) | -Log KB (Rattus norvegicus [6]) |
| --- | --- | --- | --- | --- | --- | --- |
| CCCn1c(C)c(CC)c2cc(N(C)C)ccc21 | > 1000 nM | > 1000 nM |  | 6.57 |  |  |
| CCc1c(C)c2cc(N(C)C)ccc2n1C | > 1000 nM | > 1000 nM |  | 6.69 | 6.48 |  |
| CCc1c(C)n(C)c2ccc(NC(=O)Nc3cccc(C(F)(F)F)c3)cc12 | > 1000 nM | > 1000 nM |  | 7.16 |  | 5.18 |
| CCc1c(C)[nH]c2ccc(N(C)C)c(Cl)c12 | > 1000 nM | > 1000 nM |  | 6.86 |  |  |
| CCc1c(C)n(CC)c2ccc(N(C)C)cc12 | > 1000 nM | > 1000 nM |  | 7.01 |  | 6.45 |
| CCc1c(C)n(C)c2ccc(N(C)C)cc12 | > 1000 nM | > 1000 nM |  | 7.32 |  | 6.51 |
| CCc1c(C)[nH]c2ccc(N(C)C)cc12 | > 1000 nM | > 1000 nM |  | 7.3 |  | 4.93 |

Second part, led by results:

| IC50 [1] | IC50 [2] | IC50 [5] | Structure (SMILES) | -Log KB (Rattus norvegicus [3]) | -Log KB (Rattus norvegicus [4]) | -Log KB (Rattus norvegicus [6]) |
| --- | --- | --- | --- | --- | --- | --- |
|  | > 1000 nM | > 1000 nM | CCc1c(C)n(C(=O)c2ccc(F)cc2)c2ccc(N(C)C)cc12 | <5 |  |  |
| > 1000 nM | > 1000 nM |  | CCc1c(C)n(C)c2c(N(C)C)cccc12 | <5.5 |  |  |
| > 1000 nM | > 1000 nM |  | CCc1c(C)n(C(C)C)c2ccc(N(C)C)cc12 | 7 | 7.28 |  |
| > 1000 nM | > 1000 nM |  | Cc1c(C)n(C)c2ccc(N(C)C)cc12 | 6.71 |  |  |
